Screening data: PubChem BioAssay, several laboratories
Hsp70 act: Hsp70 transcriptional activators, primary screen, cell-based, HeLa, Hsp70 promoter luciferase, luminescence, 10 µM | hit rate 0.04% among 200,000 | activation, % at 10 µM | HeLa Hsp70 promoter luciferase reporter; scaled: vehicle 0, proteasome-inhibitor control 100%;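 active means activation above the mean across all tested compounds plus 3 SD, cutoff set per campaign, cut at about 5.5% in these data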
Autophagy HCS: autophagy modulators in MEF cells, primary screen, imaging, high-content, MEF GFP-LC3; AID 463193, 2010; MEF GFP-LC3 puncta imaging; test concentration mostly 10 µM; calls only at 10 µM (by protocol); hit rate 0.98% among 190,000;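 active means percentage of spot-positive cells more than 3 SD above its plate mean, without a fluorescence outlier flag or 80% toxicity; inconclusive means no clear call, values can overlap the other calls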
MT stabilize HCS: microtubule stabilizers in HeLa cells, primary screen, imaging, high-content imaging; HeLa tubulin immunostaining HCS, 24 h; share of cells brighter than vehicle mean+2SD; % tubulin-high responders, % at 10 µM; hit rate 0.83% among 200,000;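 active means plate Z-score above 3 for both tubulin-high and condensed-nucleus cell shares, with cell loss under 80%, at 10 µM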;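 further: anti alpha tubulin signal scored within the nucleus-defined area of each cell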
bCat nuc transl: modulators of beta-catenin nuclear translocation, primary screen, imaging, HeLa cells, immunofluorescence, high-content | nuclear translocation activity, % at 5 µM | hit rate 0.3% among 190,000 | AID 1665, 2009;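 active means nuclear translocation activity above 50% at 5 µM, with a well cell count of 50 or more; inconclusive means wells under 50 cells across six images, flagged as toxic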;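 further: per-cell ratio of nuclear to cytoplasmic median beta-catenin stain intensity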
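assay system = human HeLa cells, endogenous beta-catenin | times = compound treatment 24 h, 37°C, 5% CO2 | detection = Anti-beta-catenin immunofluorescence on PFA-fixed, Triton-permeabilized cells, DAPI nuclei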
Dynein transport: inhibitors of GR-EGFP nuclear translocation, primary screen, dynein cargo transport inhibitor project, imaging, high-content, 3617.4 mouse cells | test concentration mostly 20 µM; stimulated with dexamethasone, 1 µM; stronger effect = lower value | z-score, hits read low | hit rate 0.47% among 220,000;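 active means plate z-score of nuclear minus cytoplasmic receptor signal below a set negative limit, without overly bright fluorescence or cell loss, cut at about -3.5 in these data, passing the limit was not always enough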;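 further: z-score of nuclear minus cytoplasmic ring GR-EGFP intensity difference per well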
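medium = tetracycline-free induction medium containing charcoal-stripped FBS | probe or stimulus = dexamethasone, 1.0 µM final | timing = 48 h induction, then 1 h compound, then 30 min agonist, 37 °C | detection = automated 10x imaging of fixed Hoechst-stained cells | read-out basis = nuclear versus cytoplasmic GR-EGFP signal, averaged per well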
Dynein inh conf: dynein cargo transport inhibitors, GR-EGFP translocation, confirmation, imaging, high-content imaging, GR-EGFP cells; shares compounds with Dynein transport; 3617.4 GR-EGFP nuclear translocation imaging, dexamethasone-induced; calls only at 20 µM; hit rate 69% among 1,000; AID 463116, 2010;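 active means inhibition of receptor movement into the nucleus at or above a set limit in both runs, with normal cell brightness and cell count; inconclusive means limit reached in only one run, brightness and count normal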;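 further: dexamethasone at 1 µM final in well for 30 min; nuclear minus cytoplasmic GR-EGFP mean intensity difference in channel 2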
A number is an active result; 0 = inactive; ? = inconclusive; - = no result given; + = active, no number. Compounds with a hit are over-represented: about 2.1% of the library has one in this group of screens.

SMILES | Hsp70 act | Autophagy HCS | MT stabilize HCS | bCat nuc transl | Dynein transport | Dynein inh conf
CC(C)(C)C(=O)/C(=C/c1ccncc1)n1cncn1 | 0 | 0 | 0 | 0 | -5.1 | +
O=C1C(Cl)=C(NCCN2CCCCC2)C(=O)c2ccccc21 | 0 | 0 | 0 | 0 | -4.2 | +
O=c1c(C(c2nnnn2C2CCCCC2)N2CCCCC2)coc2ccc(Cl)cc12 (stereo not drawn) | 0 | 0 | 0 | 0 | -4 | +
COc1ccc(CN(CC2CCC(C(=O)O)CC2)C(=S)Nc2cc(C)ccc2C)cc1 (stereo not drawn) | 0 | 0 | 0 | 0 | 0 | -
Cn1c(=O)c2[nH]c(COc3ccc(C(C)(C)C)cc3)nc2n(C)c1=O | - | - | - | 0 | 0 | -
O=C(Nc1ccc(O)c2c(=O)cc(-c3ccccc3Cl)oc12)c1cccc(Cl)c1 | 0 | 0 | 0 | - | 0 | -
O=[N+]([O-])c1ccc(N/N=C/c2cn(Cc3ccc(F)cc3)c3ccccc23)nc1 | 0 | + | 0 | 0 | 0 | ?
CCOC(=O)C(=Cc1ccc(F)cc1)C(=O)OCC | 0 | 0 | 0 | 0 | -5.2 | +
Cc1ccc(-c2nnc(Cc3ccc([N+](=O)[O-])cc3)o2)cc1 | 0 | 0 | 0 | 0 | 0 | -
CC(C)C[C@H](N)c1nnc(S(=O)(=O)Cc2cccc(F)c2)o1 | 0 | 0 | 0 | 0 | -4.95 | +
COc1ccc(-c2cc(C(F)(F)F)nc(-n3ccnc3)n2)cc1 | 0 | 0 | 0 | 0 | 0 | -
COc1ccc(C(=O)/C=C/C(=O)N(CC(=O)NC2CCCCC2)Cc2ccc(F)cc2)c(O)c1 | 0 | 0 | 0 | 0 | -4.5 | +
Cc1ccc(N(C(=O)CCl)C(C(=O)NC2CCCCC2)c2cccnc2)cc1C (stereo not drawn) | 0 | + | 0 | 0 | -4.1 | +
COc1cc(/C=C(\C#N)C(=O)Nc2ccc3c(c2)OCCO3)ccc1O | - | - | - | 0 | 0 | -
COc1ccccc1C(=O)/C=C/c1ccc(N2CCCCC2)c([N+](=O)[O-])c1 | 0 | 0 | 0 | 0 | -5.4 | +
C=CCn1c(C)cc(C(=O)COC(=O)[C@@H](NC(=O)c2ccccc2Cl)C(C)C)c1C | 0 | 0 | 0 | 0 | 0 | -
CN1CCN(Cc2nc3ccccc3c(=O)n2Cc2nc(-c3ccc([N+](=O)[O-])cc3)cs2)CC1 | 0 | 0 | 0 | 0 | -3.67 | 0
O=C(/C=C/c1ccco1)Nc1ccc2nc3n(c(=O)c2c1)CCCC3 | 0 | 0 | 0 | 0 | 0 | -
Cc1cc2cc(CN(CCCO)S(=O)(=O)c3cccc4nsnc34)c(=O)[nH]c2cc1C | 0 | 0 | 0 | 0 | 0 | -
Cc1cc(C)n(-c2nc(NCCN(C)C)c3c4c(sc3n2)CCCC4)n1 | - | - | - | 0 | -4.6 | 0
CCOC(=O)C1CCCN(C(=O)Cn2sc3nc(C)cc(C)c3c2=O)C1 (stereo not drawn) | 0 | 0 | 0 | 0 | -4.1 | ?
Cc1cc2c(cc1C)NC(CC(=O)NCc1ccccc1)C(=O)N2 (stereo not drawn) | 0 | 0 | 0 | 0 | 0 | 0
CCCN1CCC(NC(=S)Nc2ccc(S(N)(=O)=O)cc2)CC1 | 0 | 0 | 0 | 0 | 0 | -
CC(C)NS(=O)(=O)c1ccc(CCC(=O)N2CCCCC2)cc1 | 0 | 0 | 0 | 0 | 0 | -
COC(=O)N/N=C/c1cn(Cc2ccc(F)cc2)c2ccccc12 | - | - | - | 0 | 0 | -
SMILES | Hsp70 act | Autophagy HCS | MT stabilize HCS | bCat nuc transl | Dynein transport | Dynein inh conf
Cc1ccc(N(C(=O)CNC(=O)c2ccco2)C(C(=O)NC2CCCC2)c2cccnc2)cc1C (stereo not drawn) | 0 | 0 | 0 | 0 | 0 | -
CS(=O)(=O)N1N=C(c2ccccc2)CC1c1ccc2c(c1)OCO2 (stereo not drawn) | 0 | 0 | 0 | 0 | 0 | 0
O=c1cc(-c2ccc(Cl)cc2)oc(=O)[nH]1 | - | - | - | 0 | 0 | -
CCC(=O)Nc1cccc(C(=O)/C=C/c2ccc(F)cc2)c1 | 0 | 0 | 0 | 0 | -4.79 | +
CS(=O)(=O)c1nc(-c2ccc(F)cc2)cc(C(F)(F)F)n1 | 0 | 0 | 0 | 0 | 0 | 0
COc1ccc(C(c2c(N)[nH]c(=S)[nH]c2=O)c2c(N)[nH]c(=S)[nH]c2=O)cc1 | - | - | - | 0 | 0 | -
O=C1C=CC(=O)N1CCNc1ncc(C(F)(F)F)cc1Cl | 0 | 0 | 0 | 0 | -5.5 | +
CCOC(=O)CS(=O)(=O)c1nc(-c2ccc(F)cc2)cc(C(F)(F)F)n1 | 0 | 0 | 0 | 0 | 0 | +
CSC(=S)N/N=C(\C)c1ccc(Br)cc1 | 0 | 0 | 0 | 0 | 0 | -
CS(=O)(=O)c1ncc(CO)n1Cc1ccccc1 | 0 | 0 | 0 | 0 | 0 | -
